Source: PMC10431048 (CPT: Pharmacometrics & Systems Pharmacology, 2023)
Several values for one entry are separate records, joined by “and”; a condition that tells them apart may be missing. Equal entries are not always repeated. Entries after “also recorded” stand apart in the source; their conditions may differ. Where two headings read alike, the source gives them in different places.

What was measured:
[1] = cited from earlier work
[2] = format: in vivo, human; details: for change in steady-state AUC vs base: 800 mg once daily
Summary of the method: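 Simulated steady-state exposure (AUC, Cmax, Cmin) at 800 mg/day from the final model for a typical white male FSGS subject: 800-mg tablet, median ALKP and CrCL, no moderate or strong CYP3A4 inhibitor. Continuous covariates were set one at a time to 5th and 95th percentiles, and categorical covariates to alternative categories. Multivariate effects came from post hoc individual estimates stratified by covariate category.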

Population PK model = format: in vivo, human
Summary of the method: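 Plasma from nine trials (healthy, hepatic-impaired, FSGS; K2EDTA; acetonitrile precipitation; deuterated internal standard) was assayed by LC-MS/MS, 2.00–4000 ng/mL, LLOQ 2 ng/mL; samples below LLOQ were excluded. NONMEM FOCE-I fit: two compartments, lag plus first-order absorption, proportional-plus-additive error, nonlinear Frel above 200 mg, instant CL/F induction after first dose. Covariates: forward p<0.01, backward p<0.001. Bootstrap gave standard errors.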

[3] = mild and moderate hepatic impairment; ref study 021IHFX16009, data on file; cited from earlier work
[4] = sparsentan 400 titrating to 800 mg/day vs irbesartan, week 36; cited from earlier work
[5] = mass balance study; ref study 021HVOL16005, data on file; cited from earlier work
CYP3A = details: ref data on file, cited from earlier work
[6] = ALKP at the 5th and 95th percentile
[7] = CrCL at the 5th and 95th percentile
[8] = covariates other than moderate/strong CYP3A4 inhibitors, steady-state 800 mg
[9] = log-domain coefficient, vs capsule
[10] = log-domain coefficient, vs white

Compound: CCCCC1=NC2(CCCC2)C(=O)N1Cc1ccc(-c2ccccc2S(=O)(=O)Nc2noc(C)c2C)c(COCC)c1 [sparsentan]
- reduction in urinary protein to creatinine ratio (UP/C) ([1]; sparsentan 200, 400, or 800 mg/day vs irbesartan 300 mg/day, 8 weeks): higher reduction
- rates of patients reaching the FSGS partial remission end point (FPRE) ([1]; sparsentan vs irbesartan): higher rates
- effect of ALKP on AUC [2, 6]: < 15%
- effect of ALKP on Cmax [2, 6]: < 10%
- impact of CrCL on AUC [2, 7]: < 20%
- impact of CrCL on Cmax [2, 7]: < 10%
- steady-state exposures across race ([2]; FSGS, 800-mg tablet): comparable
- steady-state exposure by age bracket ([2]; FSGS, 800-mg tablet, age 8-17, 18-64, >=65 years): increase
- effect of formulation on steady-state AUC ([2]; capsule and crushed tablet compared to tablet): unaffected; also recorded: no overall change
- increase in steady-state Cmax by formulation ([2]; capsule and crushed tablet formulations compared to tablet, 800 mg): less than 10%
- effect of other covariates on AUC [2, 8]: less than 20%
- effect of other covariates on Cmax [2, 8]: less than 20%
- impact of sex and race on steady-state AUC ([2]; female, White, Black, Asian): < 15%
- impact of sex and race on steady-state Cmax ([2]; female, White, Black, Asian): < 15%
- change in steady-state Cmax vs base ([2]; moderate CYP3A4 inhibitor comedication): 16.0%
- change in steady-state AUC vs base ([2]; moderate CYP3A4 inhibitor comedication, FSGS): 31.4% and 31%
- change in steady-state AUC vs base ([2]; strong CYP3A4 inhibitor comedication, FSGS): 191.3% and 191%
- Vc/F (derived) (Population PK model; 800 mg dose): 69.5 L
- Vp/F (derived) (Population PK model; 800 mg dose): 17.0 L
- CL/F (derived) (Population PK model; 800 mg dose, single dose, reference subject): 5.47 L/h
- Q/F (Population PK model; 400-mg dose, reference subject): 2.03 L/h
- Vp/F (Population PK model; 400-mg dose, reference subject): 12.1 L
- Vc/F (Population PK model; 400-mg dose, reference subject white female, 400-mg capsule): 49.3 L
- effect of co-medications on PK (Population PK model; acid reducer (including proton pump inhibitors), P-gp inhibitor, or mild CYP3A4 inhibitor): No significant effect
- Induction change in CL (Population PK model; additional CL at steady-state (CYP3A auto-induction), 400-mg reference subject): 1.23 L/h
- Ka (Population PK model; capsule (reference)): 0.740 h⁻¹
- half-life (Population PK model; human, plasma, oral, 800 mg): 9.6 h
- Variance Ka (Population PK model; interindividual random effect): 0.474
- Variance Vc (Population PK model; interindividual random effect): 0.234
- Effect on Ka: Crushed tablet (Population PK model; [9]): 0.080
- Effect on Ka: Tablet (Population PK model; [9]): −0.306
- Effect on Vc: Asian (Population PK model; [10]): 0.265
- Effect on Vc: Black or African American (Population PK model; [10]): 0.309
- increase of clearance due to CYP3A auto-induction at steady-state (Population PK model; steady-state vs first dose): 32%
- effect of hepatic impairment on sparsentan exposure [3]: not having a large effect
- FPRE response, interim results [4]: significantly greater
- urinary excretion [5]: 2.18 % of the radioactive dose
- interaction with CYP3A in vitro (CYP3A; in vitro): competitive inhibitor and inducer
- metabolism (CYP3A): primarily metabolized by CYP3A
